Experimental data reported in ChEMBL document CHEMBL5715946 (Chem Biol, 2010).
The source made the active and inactive calls. No cut-off for these calls is given here.

What was measured:
[1] = Reduction in MIF expression in MIF siRNA transfected rat H9c2 cell lysates at 3 uM measured after 24 hrs ELISA relative to control; format: functional; set-up: scale not given: the % may be the effect or the level left
In short: (§1)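 H9c2 cells transfected with 100 nM rat MIF siRNA or negative-control siRNA using Oligofectamine in Opti-MEM, then treated with 3 μM compound for 24 hr. MIF mRNA by real-time qPCR; MIF protein in cell lysate and medium by ELISA. Mean ± SD, n = 3.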

[2] = tested on: Antioxidant response element; test: Induction of ARE activity in serum-deprived neonatal Wistar rat cardiomyocytes assessed as increase in GST Ya mRNA level up to 3 uM measured after 24 hrs by RT-qPCR analysis; format: cell-based; details: Cardiomyocyte
In short: (§2)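 Neonatal rat cardiomyocytes exposed to samples or vehicle in M-199 with 1% penicillin-streptomycin, no serum, for 24 hr. GST Ya and HO-1 mRNA measured by real-time qPCR (mean ± SD, n = 3); protein by western blot with β-actin as control.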

[3] = Upregulation of 3-methylcholanthrene-inducible UDP-glucuronosyltransferase gene expression in serum-deprived neonatal Wistar rat cardiomyocyte at 0.37 uM incubated for 21 hrs by microarray analysis relative to control; format: functional, Cardiac muscle cell
In short: (§3)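 Primary neonatal rat cardiomyocytes cultured with or without 0.37 μM compound in serum-free medium for 21 hr. Total RNA profiled on the rat genome U34A GeneChip array (about 7000 known genes).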

[4] = tested on: Antioxidant response element; test: Induction of ARE activity in serum-deprived neonatal Wistar rat cardiomyocytes assessed as increase in HO-1 mRNA level up to 3 uM measured after 24 hrs by RT-qPCR analysis; format: cell-based; details: Cardiomyocyte; in short: as §2
[5] = tested on: Cardiac muscle cell; test: Potency index, ratio of trolox MEC1.5 to test compound MEC1.5 for cytoprotective activity against serum deprivation-induced neonatal Wistar rat cardiomyocyte death; format: functional
[6] = tested on: Antioxidant response element; test: Induction of rat ARE activity expressed in MIF-stimulated rat H9c2 cells assessed as increase in ARE luciferase activity at 1 uM measured after 24 hrs by steady-glo luciferase Assay; format: cell-based
In short: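 H9c2 cells transiently transfected with pGL3-ARE-Luc (rat GST Ya ARE) or mutant-ARE control plasmid, then treated with rMIF with or without 1 μM compound for 24 hr. Luciferase by Steady-Glo; mean ± SD, n = 4.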

[7] = molecular target: Macrophage migration inhibitory factor (Rattus norvegicus) (UniProt P30904); test: Inhibition of MIF tautomerase activity in rat H9c2 cells at 30 uM using L-dopachrome carboxy-methyl ester as substrate incubated for 6 hrs under serum-free medium by spectrophotometry relative to control; format: cell-based
In short: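 H9c2 cells exposed to 30 μM compound for 6 hr; MIF tautomerase activity then measured in cell lysate.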
Target sequence in this assay (P30904 2-115 limits assumed): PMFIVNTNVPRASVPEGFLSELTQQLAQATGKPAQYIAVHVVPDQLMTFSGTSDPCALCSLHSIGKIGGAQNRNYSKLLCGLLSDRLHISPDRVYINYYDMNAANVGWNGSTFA

[8] = molecular target: Macrophage migration inhibitory factor (Rattus norvegicus) (UniProt P30904); test: Binding affinity to BTZO-12 sensor chip immobilized recombinant rat MIF expressed in Escherichia coli BL21 (DE3) at pH 6 by SPR analysis
In short: (§4)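 SPR on a BTZO-12-type sensor chip with purified recombinant rat MIF, binding compared at pH 6.0 and pH 7.3.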
Target sequence in this assay (P30904 2-115 limits assumed): as above

[9] = tested on: Antioxidant response element; test: Induction of rat ARE activity expressed in rat H9c2 cells assessed as increase in ARE luciferase activity measured after 24 hrs by steady-glo luciferase Assay; format: cell-based
In short: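 H9c2 cells transiently transfected with pGL3-ARE-Luc or pGL3-mARE-Luc, compound exposure 24 hr, luciferase read by Steady-Glo. MEC2.0 is the concentration giving a doubling of luciferase activity. Mean ± SD, n = 4.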

[10] = tested on: Antioxidant response element; test: Induction of ARE-mediated GST Ya mRNA expression in MIF siRNA transfected rat H9c2 cells at 3 uM measured after 24 hrs in presence of rat MIF by RT-qPCR analysis; format: cell-based
In short: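 H9c2 cells transfected with MIF siRNA or control siRNA (100 nM, Oligofectamine), then treated with 3 μM compound with or without 0.8 μM rMIF for 24 hr. GST Ya and HO-1 mRNA by real-time qPCR; mean ± SD, n = 3. MIF effect on drug efficacy tested by Aspin-Welch test.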

[11] = molecular target: Macrophage migration inhibitory factor (Rattus norvegicus) (UniProt P30904); test: Inhibition of [3H]-BTZO-1 binding to recombinant rat C-terminal His-tagged MIF expressed in Escherichia coli BL21 (DE3) measured after 3 hrs by SPA
Target sequence in this assay (P30904 whole entry, looked up): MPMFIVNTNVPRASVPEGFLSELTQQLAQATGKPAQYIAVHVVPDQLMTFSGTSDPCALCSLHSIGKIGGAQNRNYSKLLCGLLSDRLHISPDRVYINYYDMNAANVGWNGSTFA

[12] = species on record: Rattus norvegicus; test: Binding affinity to rat 6His-tagged VILIP3 expressed in Escherichia coli BL21 (DE3) at 400 nM incubated for 6 hrs using labelled compound by scintillation proximity assay
In short: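 Scintillation proximity assay: 6His-tagged protein (hMIF, rat GST Ya or rat VILIP3) captured on copper His-tag SPA beads with [3H]-BTZO-1; emitted light counted on a microplate scintillation counter. Mean of n = 2.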

[13] = tested on: Antioxidant response element; test: Induction of ARE activity in serum-deprived neonatal Wistar rat cardiomyocytes assessed as increase in HO-1 expression up to 400 nM measured after 24 hrs by Western blot analysis; format: cell-based; details: Cardiomyocyte; in short: as §2
[14] = Upregulation of 3-methylcholanthrene-inducible truncated UDP-glucuronosyl transferase gene expression in serum-deprived neonatal Wistar rat cardiomyocyte at 0.37 uM incubated for 21 hrs by microarray analysis relative to control; format: functional, Cardiac muscle cell; in short: as §3
[15] = Upregulation of glutathione reductase gene expression in serum-deprived neonatal Wistar rat cardiomyocyte at 0.37 uM incubated for 21 hrs by microarray analysis relative to control; format: functional, Cardiac muscle cell
In short: (§5)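 Primary neonatal rat cardiomyocytes, isolated by proteinase digestion with preplating to deplete nonmyocytes, cultured in serum-free medium with or without 0.37 μM compound for 21 hr. Total RNA was recovered and global expression profiled on an Affymetrix GeneChip rat genome U34A array (about 7000 known genes). Change is relative to untreated cells.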

[16] = Reduction in MIF mRNA expression in rat H9c2 cells transfected with MIF siRNA at 3 uM measured after 24 hrs RT-qPCR analysis relative to control; format: functional; set-up: scale not given: the % may be the effect or the level left; in short: as §1
[17] = molecular target: Macrophage migration inhibitory factor (Rattus norvegicus) (UniProt P30904); test: Induction of MIF-stimulated ARE activity in rat H9c2 cells assessed as increase in HO-1 expression at 3 uM incubated for 6 hrs by RT-qPCR analysis; format: cell-based
Target sequence in this assay (P30904 2-115 limits assumed): as the sequence (P30904 2-115 limits assumed) above

[18] = Upregulation of gamma-glutamylcysteine synthetase gene expression in serum-deprived neonatal Wistar rat cardiomyocyte at 0.37 uM incubated for 21 hrs by microarray analysis relative to control; format: functional, Cardiac muscle cell; in short: as §5
[19] = Upregulation of glutathione S-transferase Yc1 subunit gene expression in serum-deprived neonatal Wistar rat cardiomyocyte at 0.37 uM incubated for 21 hrs by microarray analysis relative to control; format: functional, Cardiac muscle cell; in short: as §5
[20] = molecular target: Macrophage migration inhibitory factor (Rattus norvegicus) (UniProt P30904); test: Binding affinity to BTZO-12 sensor chip immobilized recombinant rat MIF expressed in Escherichia coli BL21 (DE3) at pH 7.3 by SPR analysis; in short: as §4
Target sequence in this assay (P30904 2-115 limits assumed): as above

[21] = Upregulation of UDP glucuronosyltransferase, exon 1 gene expression in serum-deprived neonatal Wistar rat cardiomyocyte at 0.37 uM incubated for 21 hrs by microarray analysis relative to control; format: functional, Cardiac muscle cell; in short: as §3

Question: For `O=c1nc(-c2ccccn2)sc2ccccc12` [BTZO-1], which Activity [1] is on record?
Answer: ~50%

Question: What about the Activity [2] of the same compound?
Answer: Active

Question: And the “fold change (FC)” value [3]?
Answer: 2.1

Question: And the Activity [4]?
Answer: Active

Question: What about the Ratio [5] of the same compound?
Answer: 10000

Question: What about the Activity [6] of the same compound?
Answer: Active

Question: What about the inhibition [7] of the same compound?
Answer: 20%

Question: What about the Activity [8] of the same compound?
Answer: Active

Question: What about the Activity [9] of the same compound?
Answer: Dose-Dependent Effect

Question: What about the MEC2 [9] of the same compound?
Answer: 0.82 µM

Question: And the Activity [10]?
Answer: Active

Question: What about the IC50 [11] of the same compound?
Answer: 71 nM

Question: And the Activity [12]?
Answer: inactive

Question: And the Activity [13]?
Answer: Active

Question: What about the “fold change (FC)” value [14] of the same compound?
Answer: 2.2

Question: And the “fold change (FC)” value [15]?
Answer: 4.4

Question: What about the Activity [16] of the same compound?
Answer: ~80%

Question: What about the Activity [17] of the same compound?
Answer: Active

Question: What about the “fold change (FC)” value [18] of the same compound?
Answer: 2.4

Question: What about the “fold change (FC)” value [19] of the same compound?
Answer: 2.1

Question: What about the Activity [20] of the same compound?
Answer: Active

Question: And the “fold change (FC)” value [21]?
Answer: 5
